# Tests used:
# Type in all cases: functional
# Cavia porcellus [1] = experiment: In vivo reversal activity versus ~90% block by rocuronium in guinea pig
# How it was run: (§1)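 Male Dunkin-Hartley guinea pigs (600-900 g), anaesthetized ip with pentobarbitone 10 mg/kg plus urethane 1000 mg/kg, tracheotomized and ventilated. Continuous iv rocuronium infusion (~10 nmol kg-1 min-1) was raised to a steady 85-90% block. Increasing iv doses of agent were given cumulatively. ED50 = 50% recovery versus preblock twitch, by regression. Mean ± SEM of at least two experiments, or one.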
# Mus musculus [2] = species on record: Mus musculus; experiment: In vitro reversal activity versus ~90% block by rocuronium in isolated mouse hemidiaphragm, expressed as % of maximum reversal at 14.4 uM conc.
# Cavia porcellus [3] = experiment: In vivo reversal activity versus ~90% block by rocuronium in guinea pig, expressed as % of maximum reversal at 3.2 umol/kg conc.
# How it was run: (§2)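 Male Dunkin-Hartley guinea pigs (600-900 g) anaesthetized ip with pentobarbitone 10 mg/kg plus urethane 1000 mg/kg, tracheotomized and artificially ventilated. Continuous iv rocuronium bromide infusion (~10 nmol kg-1 min-1) raised until steady-state twitch block of 85-90%. Increasing single iv doses of reversal agent given by a separate catheter. Max reversal is peak twitch recovery versus preblock height at highest dose tested; means ± SEM, n ≥ 2 or single experiment.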
# Mus musculus [4] = species on record: Mus musculus; experiment: In vitro reversal activity versus ~90% block by rocuronium in isolated mouse hemidiaphragm, expressed as effective conc.
# Cavia porcellus [5] = experiment: In vivo reversal activity versus ~90% block by rocuronium in guinea pig, expressed as % of maximum reversal at 2.5 umol/kg conc.; how it was run: as §2
# Mus musculus [6] = species on record: Mus musculus; experiment: In vitro reversal activity versus ~90% block by rocuronium in isolated mouse hemidiaphragm, expressed as % of maximum reversal at 12.6 uM conc.
# Cavia porcellus [7] = experiment: In vivo reversal activity versus ~90% block by rocuronium in guinea pig, expressed as % of maximum reversal at 0.2 umol/kg conc.; how it was run: as §1
# Mus musculus [8] = species on record: Mus musculus; experiment: In vitro reversal activity versus ~90% block by rocuronium in isolated mouse hemidiaphragm, expressed as % of maximum reversal at 3.6 uM conc.
# Cavia porcellus [9] = experiment: In vivo reversal activity versus ~90% block by rocuronium in guinea pig, expressed as % of maximum reversal at 0.6 umol/kg conc.; how it was run: as §1
# Mus musculus [10] = species on record: Mus musculus; experiment: In vitro reversal activity versus ~90% block by rocuronium in isolated mouse hemidiaphragm, expressed as % of maximum reversal at 5.4 uM conc.
# Cavia porcellus [11] = experiment: In vivo reversal activity versus ~90% block by rocuronium in guinea pig, expressed as % of maximum reversal at 21 umol/kg conc.; how it was run: as §2
# Mus musculus [12] = species on record: Mus musculus; experiment: In vitro reversal activity versus ~90% block by rocuronium in isolated mouse hemidiaphragm, expressed as % of maximum reversal at 18 uM conc.
# Cavia porcellus [13] = experiment: In vivo reversal activity versus ~90% block by rocuronium in guinea pig, expressed as % of maximum reversal at 30.7 umol/kg conc.; how it was run: as §2
# Cavia porcellus [14] = experiment: In vivo reversal activity versus ~90% block by rocuronium in guinea pig, expressed as % of maximum reversal at 1.3 umol/kg conc.; how it was run: as §1
# Mus musculus [15] = species on record: Mus musculus; experiment: In vitro reversal activity versus ~90% block by rocuronium in isolated mouse hemidiaphragm, expressed as % of maximum reversal at 7.2 uM conc.
# Cavia porcellus [16] = experiment: In vivo reversal activity versus ~90% block by rocuronium in guinea pig, expressed as % of maximum reversal at 25.6 umol/kg conc.; how it was run: as §2
# Cavia porcellus [17] = experiment: In vivo reversal activity versus ~90% block by rocuronium in guinea pig, expressed as % of maximum reversal at 1.6 umol/kg conc.; how it was run: as §1
# Mus musculus [18] = species on record: Mus musculus; experiment: In vitro reversal activity versus ~90% block by rocuronium in isolated mouse hemidiaphragm, expressed as % of maximum reversal at 2.9 uM conc.
# Cavia porcellus [19] = experiment: In vivo reversal activity versus ~90% block by rocuronium in guinea pig, expressed as % of maximum reversal at 1.4 umol/kg conc.; how it was run: as §1
# Mus musculus [20] = species on record: Mus musculus; experiment: In vitro reversal activity versus ~90% block by rocuronium in isolated mouse hemidiaphragm, expressed as % of maximum reversal at 2.2 uM conc.
Compound,EC50 (Mus musculus [4]) [µM],ED50 (Cavia porcellus [1]) [µmol/kg],other results
O=C([O-])CCCSCC1O[C@@H]2O[C@@H]3C(CSCCCC(=O)[O-])O[C@H](O[C@@H]4C(CSCCCC(=O)[O-])O[C@H](O[C@@H]5C(CSCCCC(=O)[O-])O[C@@H](O[C@@H]6C(CSCCCC(=O)[O-])O[C@H](O[C@@H]7C(CSCCCC(=O)[O-])O[C@H](O[C@@H]8C(CSCCCC(=O)[O-])O[C@H](O[C@H]1C(O)C2O)C(O)C8O)C(O)C7O)C(O)C6O)C(O)C5O)C(O)C4O)C(O)C3O.[Na+].[Na+].[Na+].[Na+].[Na+].[Na+].[Na+] (stereo not given in full),5,0.49,Max reversal (Mus musculus [2]): 95.3%; Max reversal (Cavia porcellus [3]): 99.6%
O=C([O-])CCCCCSCC1O[C@@H]2O[C@@H]3C(CSCCCCCC(=O)[O-])O[C@H](O[C@@H]4C(CSCCCCCC(=O)[O-])O[C@H](O[C@@H]5C(CSCCCCCC(=O)[O-])O[C@H](O[C@@H]6C(CSCCCCCC(=O)[O-])O[C@H](O[C@@H]7C(CSCCCCCC(=O)[O-])O[C@H](O[C@@H]8C(CSCCCCCC(=O)[O-])O[C@H](O[C@@H]9C(CSCCCCCC(=O)[O-])O[C@H](O[C@H]1C(O)C2O)C(O)C9O)C(O)C8O)C(O)C7O)C(O)C6O)C(O)C5O)C(O)C4O)C(O)C3O.[Na+].[Na+].[Na+].[Na+].[Na+].[Na+].[Na+].[Na+] (stereo not given in full),7,0.74,Max reversal (Cavia porcellus [5]): 78.4%; Max reversal (Mus musculus [6]): 81.7%
O=S(=O)([O-])CCCSCC1O[C@@H]2O[C@@H]3C(CSCCCS(=O)(=O)[O-])O[C@H](O[C@@H]4C(CSCCCS(=O)(=O)[O-])O[C@H](O[C@@H]5C(CSCCCS(=O)(=O)[O-])O[C@H](O[C@@H]6C(CSCCCS(=O)(=O)[O-])O[C@H](O[C@@H]7C(CSCCCS(=O)(=O)[O-])O[C@H](O[C@@H]8C(CSCCCS(=O)(=O)[O-])O[C@H](O[C@@H]9C(CSCCCS(=O)(=O)[O-])O[C@H](O[C@H]1C(O)C2O)C(O)C9O)C(O)C8O)C(O)C7O)C(O)C6O)C(O)C5O)C(O)C4O)C(O)C3O.[Na+].[Na+].[Na+].[Na+].[Na+].[Na+].[Na+].[Na+] (stereo not given in full),1.8,0.07,Max reversal (Cavia porcellus [7]): 98.6%; Max reversal (Mus musculus [8]): 99.3%
O=C([O-])CCC(=O)NCCSCC1O[C@@H]2O[C@@H]3C(CSCCNC(=O)CCC(=O)[O-])O[C@H](O[C@@H]4C(CSCCNC(=O)CCC(=O)[O-])O[C@H](O[C@@H]5C(CSCCNC(=O)CCC(=O)[O-])O[C@H](O[C@@H]6C(CSCCNC(=O)CCC(=O)[O-])O[C@H](O[C@@H]7C(CSCCNC(=O)CCC(=O)[O-])O[C@H](O[C@@H]8C(CSCCNC(=O)CCC(=O)[O-])O[C@H](O[C@@H]9C(CSCCNC(=O)CCC(=O)[O-])O[C@H](O[C@H]1C(O)C2O)C(O)C9O)C(O)C8O)C(O)C7O)C(O)C6O)C(O)C5O)C(O)C4O)C(O)C3O.[Na+].[Na+].[Na+].[Na+].[Na+].[Na+].[Na+].[Na+] (stereo not given in full),1.08,0.07,Max reversal (Cavia porcellus [9]): 107.1%; Max reversal (Mus musculus [10]): 99.4%
O=C([O-])CSCC1O[C@@H]2O[C@@H]3C(CSCC(=O)[O-])O[C@H](O[C@@H]4C(CSCC(=O)[O-])O[C@H](O[C@@H]5C(CSCC(=O)[O-])O[C@H](O[C@@H]6C(CSCC(=O)[O-])O[C@H](O[C@@H]7C(CSCC(=O)[O-])O[C@H](O[C@H]1C(O)C2O)C(O)C7O)C(O)C6O)C(O)C5O)C(O)C4O)C(O)C3O.[Na+].[Na+].[Na+].[Na+].[Na+].[Na+] (stereo not given in full),> 18,> 21,Max reversal (Cavia porcellus [11]): 3.6%; Max reversal (Mus musculus [12]): 22.8%
Oc1ccc(SCC2O[C@@H]3O[C@@H]4C(CSc5ccc(O)cc5)O[C@H](O[C@@H]5C(CSc6ccc(O)cc6)O[C@H](O[C@@H]6C(CSc7ccc(O)cc7)O[C@H](O[C@@H]7C(CSc8ccc(O)cc8)O[C@H](O[C@@H]8C(CSc9ccc(O)cc9)O[C@H](O[C@@H]9C(CSc%10ccc(O)cc%10)O[C@H](O[C@@H]%10C(CSc%11ccc(O)cc%11)O[C@H](O[C@H]2C(O)C3O)C(O)C%10O)C(O)C9O)C(O)C8O)C(O)C7O)C(O)C6O)C(O)C5O)C(O)C4O)cc1 (stereo not given in full),4.9,4.1,Max reversal (Mus musculus [2]): 93.2%; Max reversal (Cavia porcellus [16]): 79.3%
O=C([O-])Cc1ccc(SCC2O[C@@H]3O[C@@H]4C(CSc5ccc(CC(=O)[O-])cc5)O[C@H](O[C@@H]5C(CSc6ccc(CC(=O)[O-])cc6)O[C@H](O[C@@H]6C(CSc7ccc(CC(=O)[O-])cc7)O[C@H](O[C@@H]7C(CSc8ccc(CC(=O)[O-])cc8)O[C@H](O[C@@H]8C(CSc9ccc(CC(=O)[O-])cc9)O[C@H](O[C@@H]9C(CSc%10ccc(CC(=O)[O-])cc%10)O[C@H](O[C@@H]%10C(CSc%11ccc(CC(=O)[O-])cc%11)O[C@H](O[C@H]2C(O)C3O)C(O)C%10O)C(O)C9O)C(O)C8O)C(O)C7O)C(O)C6O)C(O)C5O)C(O)C4O)cc1.[Na+].[Na+].[Na+].[Na+].[Na+].[Na+].[Na+].[Na+] (stereo not given in full),1.4,0.14,Max reversal (Cavia porcellus [17]): 103.8%; Max reversal (Mus musculus [18]): 98.9%

# The next lines start with results.
EC50 (Mus musculus [4]) [µM],Compound,ED50 (Cavia porcellus [1]) [µmol/kg],other results
34.7,O=C([O-])Cc1ccc(SCC2O[C@@H]3O[C@@H]4C(CO)O[C@H](O[C@@H]5C(CO)O[C@H](O[C@@H]6C(CO)O[C@H](O[C@@H]7C(CO)O[C@H](O[C@@H]8C(CO)O[C@H](O[C@@H]9C(CO)O[C@H](O[C@@H]%10C(CO)O[C@H](O[C@H]2C(O)C3O)C(O)C%10O)C(O)C9O)C(O)C8O)C(O)C7O)C(O)C6O)C(O)C5O)C(O)C4O)cc1.[Na+] (stereo not given in full),4.55,Max reversal (Cavia porcellus [13]): 97.1%; Max reversal (Mus musculus [12]): 45%
3.3,O=C([O-])c1cccc(SCC2O[C@@H]3O[C@@H]4C(CSc5cccc(C(=O)[O-])c5)O[C@H](O[C@@H]5C(CSc6cccc(C(=O)[O-])c6)O[C@H](O[C@@H]6C(CSc7cccc(C(=O)[O-])c7)O[C@H](O[C@@H]7C(CSc8cccc(C(=O)[O-])c8)O[C@H](O[C@@H]8C(CSc9cccc(C(=O)[O-])c9)O[C@H](O[C@@H]9C(CSc%10cccc(C(=O)[O-])c%10)O[C@H](O[C@@H]%10C(CSc%11cccc(C(=O)[O-])c%11)O[C@H](O[C@H]2C(O)C3O)C(O)C%10O)C(O)C9O)C(O)C8O)C(O)C7O)C(O)C6O)C(O)C5O)C(O)C4O)c1.[Na+].[Na+].[Na+].[Na+].[Na+].[Na+].[Na+].[Na+] (stereo not given in full),0.28,Max reversal (Cavia porcellus [14]): 102%; Max reversal (Mus musculus [15]): 95.7%
1,O=C([O-])c1ccc(SCC2O[C@@H]3O[C@@H]4C(CSc5ccc(C(=O)[O-])cc5)O[C@H](O[C@@H]5C(CSc6ccc(C(=O)[O-])cc6)O[C@H](O[C@@H]6C(CSc7ccc(C(=O)[O-])cc7)O[C@H](O[C@@H]7C(CSc8ccc(C(=O)[O-])cc8)O[C@H](O[C@@H]8C(CSc9ccc(C(=O)[O-])cc9)O[C@H](O[C@@H]9C(CSc%10ccc(C(=O)[O-])cc%10)O[C@H](O[C@@H]%10C(CSc%11ccc(C(=O)[O-])cc%11)O[C@H](O[C@H]2C(O)C3O)C(O)C%10O)C(O)C9O)C(O)C8O)C(O)C7O)C(O)C6O)C(O)C5O)C(O)C4O)cc1.[Na+].[Na+].[Na+].[Na+].[Na+].[Na+].[Na+].[Na+] (stereo not given in full),0.12,Max reversal (Cavia porcellus [19]): 97.6%; Max reversal (Mus musculus [20]): 97%
